This note sets out measurements from ChEMBL document CHEMBL3351861, “New synthetic sulfone derivatives inhibit growth, adhesion and the leucine arylamidase APE2 gene expression of Candida albicans in vitro” (2015).

The test system of test [1] is Candida albicans. Kind of test: Inhibition of cell adhesion of compound pre-treated Candida albicans 90028 to human Caco2 cells assessed as cell adhesion level at 4 ug/ml pre-incubated for 18 hrs by colony counting method (reference value: 1.58 +/- 0.67%). The format is functional, Caco-2. On the set-up: scale not given: the % may be the effect or the level left.
Test [2] concerns Candida albicans. Description: Antifungal activity against Candida albicans CAI4 expressing delta-cph1/delta-efg1 gene assessed as growth inhibition at 8 ug/ml by CLSI M27-A3 method. The format is functional. The note with it: read-out: GI. In a few lines: (§1)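 CLSI M27-A3 broth microdilution in RPMI, read after 48 h. Strains pre-grown 18 h in YEPD at 30°C. Final inoculum 0.5×10^2–2.5×10^3 cells/ml. Two-fold dilutions in RPMI came from a 1600 µg/ml stock in water with 9% DMSO; final DMSO was 0.09%. OD405 read, % inhibition = 100 − (CTW−SCW)/(GCW−SCW). Triplicate on three occasions, mean±SD.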

For test [3], the system named is Candida albicans. Description: Antifungal activity against Candida albicans CAI4 expressing delta-efg1 gene assessed as growth inhibition at 8 ug/ml by CLSI M27-A3 method. The format is functional. The conditions noted are these: read-out: GI. Summed up: (§2)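 CLSI M27-A3 broth microdilution in RPMI. Final inoculum 0.5×10^2 to 2.5×10^3 cells/ml. Seven two-fold concentrations from 0.25 to 16 µg/ml, with DMSO held at 0.09% (v/v) in all wells. Compound-free growth controls and sterility controls are run for each strain. […] Triplicate on three occasions.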

Test [4] relates to Candida albicans. Kind of test: Reduction in APE2 gene expression in compound pre-treated Candida albicans CAI4 expressing delta-cph1 (CPH1) gene grown on human Caco2 cells monolayer at 16 ug/ml pre-treated for 2 hrs measured after 6 hrs by RT-PCR method. The format is functional, Caco-2. Summed up: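 Blastoconidia are pre-incubated 2 h with 16 µg/ml sulfone in RPMI. They are then washed, resuspended in RPMI and placed on Caco-2 monolayers at 37°C, with RNA taken at 6 or 18 h. Real-time RT-PCR uses SYBR Green with 250 nM primers and 60 ng cDNA: 95°C 15 min, then 45 cycles of 94°C 15 s and 60°C 1 min, plus a melt curve. APE2 is normalized to ACT1 by 2^-ΔΔCt with 90028 as calibrator; three experiments.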

Test [5] concerns Candida albicans. Description: Inhibition of cell adhesion of compound pre-treated Candida albicans CAI4 expressing delta-cph1/delta-efg1 (EFG1) gene to human Caco2 cells assessed as cell adhesion level at 16 ug/ml pre-incubated for 18 hrs by colony counting method (reference value: 1.24 +/- 1.06%). The format is functional, Caco-2. On the set-up: scale not given: the % may be the effect or the level left.

The subject of test [6] is Candida albicans. Description: Inhibition of cell adhesion of compound pre-treated Candida albicans CAI4 expressing delta-efg1 gene to human Caco2 cells assessed as cell adhesion level at 4 ug/ml pre-incubated for 18 hrs by colony counting method (reference value: 2.1 +/- 3.52%). The format is functional, Caco-2. On the set-up: scale not given: the % may be the effect or the level left.

Test [7] relates to Candida albicans. Kind of test: Reduction in APE2 gene expression in compound pre-treated Candida albicans CAI4 expressing delta-cph1/delta-efg1 (EFG1) gene grown under YEPD medium at 16 ug/ml pre-treated for 2 hrs measured after 18 hrs by RT-PCR method. Type of test: functional. Summed up:
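Blastoconidia from YEPD (10^4 cfu/ml) are washed and exposed 2 h to 16 µg/ml sulfone in YEPD. They are then washed and regrown 18 h at 30°C in YEPD before RNA extraction. Real-time RT-PCR uses SYBR Green with 250 nM primers and 60 ng cDNA: 95°C 15 min, then 45 cycles of 94°C 15 s and 60°C 1 min, plus a dissociation curve. APE2 is normalized to ACT1 by 2^-ΔΔCt with strain 90028 as calibrator; three experiments.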

Test [8] has as its system Candida albicans. Kind of test: Inhibition of cell adhesion of compound pre-treated Candida albicans CAI4 expressing delta-efg1/delta-cph1 gene to human Caco2 cells assessed as cell adhesion level at 4 ug/ml pre-incubated for 18 hrs by colony counting method (reference value: 1.22 +/- 0.78%). Type of test: functional, Caco-2. On the set-up: scale not given: the % may be the effect or the level left.

The test system of test [9] is Candida albicans. Description: Inhibition of cell adhesion of compound pre-treated Candida albicans CAI4 expressing delta-efg1 gene to human Caco2 cells assessed as cell adhesion level at 8 ug/ml pre-incubated for 18 hrs by colony counting method (reference value: 2.1 +/- 3.52%). Type of test: functional, Caco-2. Also on record: scale not given: the % may be the effect or the level left.

In test [10] the test system is Candida albicans. Kind of test: Antifungal activity against Candida albicans CAI4 expressing delta-cph1/delta-efg1 gene assessed as growth inhibition at 1 ug/ml by CLSI M27-A3 method. The format is functional. The note with it: read-out: GI. Summed up: as §1
Test [11] has as its system Candida albicans. Description: Inhibition of cell adhesion of compound pre-treated Candida albicans CAI4 expressing delta-efg1 (EFG1) gene to human Caco2 cells assessed as cell adhesion level at 4 ug/ml pre-incubated for 18 hrs by colony counting method (reference value: 2.6 +/- 2.33%). The format is functional, Caco-2. Also on record: scale not given: the % may be the effect or the level left.

The subject of test [12] is Candida albicans. Description: Antifungal activity against Candida albicans CAI4 expressing delta-cph1/delta-efg1 (EFG1) gene assessed as growth inhibition at by CLSI M27-A3 method. The format is functional.
Test [13] has as its system Candida albicans. Description: Inhibition of cell adhesion of compound pre-treated Candida albicans CAI4 expressing delta-cph1 gene to human Caco2 cells assessed as cell adhesion level at 4 ug/ml pre-incubated for 18 hrs by colony counting method (reference value: 1.6 +/- 0.65%). On the set-up: scale not given: the % may be the effect or the level left. Type of test: functional, Caco-2.

The test system of test [14] is Candida albicans. Kind of test: Inhibition of cell adhesion of compound pre-treated Candida albicans SC5314 to human Caco2 cells assessed as cell adhesion level at 8 ug/ml pre-incubated for 2 hrs by colony counting method (reference value: 1.1 +/- 1.1%). Also on record: scale not given: the % may be the effect or the level left.
In test [15] the test system is Candida albicans. Kind of test: Antifungal activity against Candida albicans 90028 assessed as growth inhibition at by CLSI M27-A3 method. Type of test: functional.
Test [16] deals with Candida albicans. Description: Inhibition of cell adhesion of compound pre-treated Candida albicans CAI4 expressing delta-efg1/delta-cph1 gene to human Caco2 cells assessed as cell adhesion level at 2 ug/ml pre-incubated for 18 hrs by colony counting method (reference value: 1.22 +/- 0.78%). Type of test: functional, Caco-2. On the set-up: scale not given: the % may be the effect or the level left.

Test [17] relates to Candida albicans. Description: Antifungal activity against Candida albicans CAI4 expressing delta-cph1/delta-efg1 (EFG1) gene assessed as growth inhibition at 8 ug/ml by CLSI M27-A3 method. The format is functional. The conditions noted are these: read-out: GI. In a few lines: as §1
For test [18], the system named is Candida albicans. Description: Antifungal activity against Candida albicans CAI4 expressing delta-cph1 gene assessed as growth inhibition at 8 ug/ml by CLSI M27-A3 method. The format is functional. The conditions noted are these: read-out: GI. In a few lines:
as §1

Test [19] has as its system Candida albicans. Kind of test: Antifungal activity against Candida albicans CAI4 expressing delta-efg1 gene assessed as growth inhibition at 1 ug/ml by CLSI M27-A3 method. Type of test: functional. The note with it: read-out: GI. In a few lines:
as §2

Test [20] concerns Candida albicans. Description: Antifungal activity against Candida albicans CAI4 expressing delta-cph1 (CPH1) gene assessed as growth inhibition at 0.25 ug/ml by CLSI M27-A3 method. The note with it: read-out: GI. The format is functional. Summed up:
as §1

Test [21] concerns Candida albicans. Description: Antifungal activity against Candida albicans 90028 assessed as growth inhibition at 4 ug/ml by CLSI M27-A3 method. Type of test: functional. The note with it: read-out: GI. In a few lines:
as §1

Test [22] deals with Candida albicans. Kind of test: Inhibition of cell adhesion of compound pre-treated Candida albicans CAI4 expressing delta-efg1 (EFG1) gene to human Caco2 cells assessed as cell adhesion level at 8 ug/ml pre-incubated for 18 hrs by colony counting method (reference value: 2.6 +/- 2.33%). Also on record: scale not given: the % may be the effect or the level left. The format is functional, Caco-2.

Each structure is given as a SMILES string. In brackets after ≈: the same amount, converted by molar mass.

The MIC90 is an inhibitory concentration at the 90% level, which refers to growth in some studies and to a panel of isolates in others. As to `NNc1ccc(S(=O)(=O)C(Cl)(Br)Br)cc1[N+](=O)[O-]`, the Activity is 0.91% in test [1]; 1.5% in [5]; 0.69% in test [6]; 2.74% in [8]; 0.63% in [9]; 0.91% in test [11]. In addition, the Activity stood at 0.22% in [13], 0.45% in test [14] and 2.94% in [16]. In addition, the inhibition of growth at 8 µg/mL in test [2] was 100%; in test [3] it was 100%; in test [17], 99.4%; in [18], 100%. The “fold change (FC)” value in test [4] was determined as 10.25. The ΔCt in [7] was determined as 3.3. In addition, the inhibition of growth at 1 µg/mL in [10] is 100%; in test [19], 99.5%. Further, the MIC90 in test [12] and in test [15] was 4 µg/mL (≈ 9.45 µM) throughout. For the same compound, the inhibition of growth at 0.25 µg/mL in test [20] was determined as 98.6%. For the same compound, the inhibition of growth at 4 µg/mL in test [21] came to 99.7%.
Take `O=[N+]([O-])c1cc(S(=O)(=O)C(Cl)(Cl)Br)ccc1Cl`: the inhibition of growth at 8 µg/mL amounted to 99.4% in test [2], 99.5% in test [3], 99.8% in test [17] and 99.3% in test [18]. In addition, the Activity in [5] is given as 0.75%; in test [6] it was 1.14%; in test [8], 1.02%; in [9], 0.49%; in test [13], 0.55%; in test [14], 0.36%. For the same compound, the Activity was 0.78% in test [16] and 1.13% in [22]. For the same compound, the inhibition of growth at 1 µg/mL in test [10] is 98.8%; in test [19], 98.5%. The MIC90 in test [12] and in test [15] was 16 µg/mL (≈ 41.7 µM) each time. For the same compound, in [20], the inhibition of growth at 0.25 µg/mL amounted to 96.7%. Also, the inhibition of growth at 4 µg/mL in test [21] was determined as 99.4%.
Take `O=[N+]([O-])c1cc(S(=O)(=O)C(Cl)Cl)ccc1Cl`: the inhibition of growth at 8 µg/mL was found to be 99.4% in [2], 99.4% in test [3], 99.3% in [17] and 99.2% in test [18]. Moreover, the Activity is reported as 1.68% in test [5]; 0.97% in test [6]; 0.36% in test [8]; 0.69% in test [9]; 0.99% in [13]; 0.47% in test [16]. Also, in test [22], the Activity was 1.18%. Also, the figures for the inhibition of growth at 1 µg/mL in [10] and in [19] were 99.1% and 99.4%, respectively. For the same compound, the MIC90 in [12] and in test [15] was 16 µg/mL (≈ 52.5 µM) throughout. Further, the inhibition of growth at 0.25 µg/mL in test [20] amounted to 91.8%. In addition, the inhibition of growth at 4 µg/mL in [21] was 99.2%.
